# Experimental data collected from several papers.
# Protocols differ between the studies behind these lines.
# Target: Serine/threonine-protein kinase 16 (STK16, Homo sapiens, UniProt O75716)
SMILES,test,setting,endpoint,value
CN1CC(Oc2cnc(C#N)cc2-c2ccn3nc(NC(=O)C4CC4)cc3c2)C1,"enzyme activity, inhibitor",1 µM,inhibition,10%
O=C(NCc1ncc(C(F)(F)F)cc1Cl)c1ccc2c(c1)C1(CCS(=O)(=O)CC1)[C@@H](C1CC1)N2S(=O)(=O)c1ccc(F)cc1,"cell-free assay, competition with immobilised ligand",1 µM,remaining binding,99%
Cn1cnc(Br)c1C1=CN(c2ncnc3[nH]cnc23)CCS1,"enzyme activity, inhibitor, radiometric",2 µM,inhibition,67.8%
N#CCCc1ccc2c(c1)-c1[nH]c3ccc([N+](=O)[O-])cc3c1CC(=O)N2,cell-free assay,0.5 µM,remaining signal,87%
CC(=O)Nc1c(C(C)=O)c(=O)n(C)c2nc(-c3ccc(Cl)cc3Cl)c(-c3ccc(Cl)cc3)cc12,"cell-free assay, competition with immobilised ligand",1 µM,remaining binding,100%
C[C@@H]1CCN(C(=O)CC#N)C[C@@H]1N(C)c1ncnc2[nH]ccc12,"cell-free assay, inhibitor",0.5 µM,remaining signal,94.7%
O=C(Nc1cnn(-c2csc(C(=O)NC3COC3)c2)c1)Nc1ccccc1Cl,"enzyme activity, inhibitor",5 µM,remaining activity,98.6%
COc1cc(/C=C/C(=O)CC(=O)/C=C/c2ccc(O)c(OC)c2)ccc1O,"enzyme activity, inhibitor",1 µM,activity vs control,91%
C#Cc1cccc(Nc2ncnc3cc(OCCOC)c(OCCOC)cc23)c1,cell-free assay,0.5 µM,remaining signal,98%
FC(F)(F)Oc1cccc(-c2cnc3ccc(-c4ccncc4)nn23)c1,"enzyme activity, inhibitor, radiometric",1 µM,activity vs control,120%
CN(C)C(=O)Cn1cc(-c2nc(C3(c4ccc(-c5cnc(N)nc5)cc4)CC3)no2)cn1,"cell-free assay, competition with immobilised ligand",1 µM,remaining binding,100%
Oc1cccc(-c2nc(N3CCOCC3)c3oc4ncccc4c3n2)c1,cell-free assay,0.5 µM,remaining signal,91.7%
Cn1cncc1C1=CN(c2ncnc3[nH]cnc23)CCS1,"enzyme activity, inhibitor, radiometric",2 µM,inhibition,49.5%
CN(C(=O)c1ccccc1)c1cc(N(C)c2ccc3c(c2)CCc2ccc(C(=O)NCCN4CCOCC4)cc2C3=O)ccc1F,"cell-free assay, competition with immobilised ligand",1 µM,remaining binding,93%
Cc1sc(C(=O)NC2COC2)cc1-n1cc(NC(=O)Nc2c(F)cccc2Cl)cn1,"enzyme activity, inhibitor",10 µM,remaining activity,94.4%
c1ccc(N2CCN(Cc3nc4ccccc4[nH]3)CC2)nc1,"binding, competition with immobilised ligand",1 µM,remaining binding,87%
COc1cc(-c2cc(-c3ccc(N4CCNCC4)cc3)cnc2C)cc(OC)c1OC,"enzyme activity, inhibitor",0.1 µM,inhibition,4%
Nc1cnc(N2CCc3cc(S(=O)(=O)Nc4c(F)cc(Cl)cc4F)cc(N4CCCC4=O)c32)nc1,"cell-free assay, competition with immobilised ligand",1 µM,remaining binding,100%
COc1cc(Nc2cnc(C#N)c(O[C@H](C)CN(C)C)n2)ncc1-c1cnn(C)c1,"enzyme activity, inhibitor, radiometric",1 µM,remaining activity,91%
